Assay results taken from ChEMBL document CHEMBL3425438, “Investigation of (E)-3-[4-(2-Oxo-3-aryl-chromen-4-yl)oxyphenyl]acrylic Acids as Oral Selective Estrogen Receptor Down-Regulators” (J Med Chem, 2015).
Converted amounts (≈) assume the structure as drawn.

Tests used:
[1] = Free plasma concentration in rat by LC-UV-MS analysis; format: ADME, cell-free
Method in brief: (§1)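 Equilibrium dialysis in plasma of the matching species at 37 °C; free and bound concentrations quantified by LC-UV-MS; reported as % free.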

[2] = target: Voltage-gated inwardly rectifying potassium channel KCNH2 (Homo sapiens, UniProt Q12809); test: Inhibition of hERG channel by electrophysiology; format: toxicity
Sequence of Voltage-gated inwardly rectifying potassium channel KCNH2 (Q12809 whole entry): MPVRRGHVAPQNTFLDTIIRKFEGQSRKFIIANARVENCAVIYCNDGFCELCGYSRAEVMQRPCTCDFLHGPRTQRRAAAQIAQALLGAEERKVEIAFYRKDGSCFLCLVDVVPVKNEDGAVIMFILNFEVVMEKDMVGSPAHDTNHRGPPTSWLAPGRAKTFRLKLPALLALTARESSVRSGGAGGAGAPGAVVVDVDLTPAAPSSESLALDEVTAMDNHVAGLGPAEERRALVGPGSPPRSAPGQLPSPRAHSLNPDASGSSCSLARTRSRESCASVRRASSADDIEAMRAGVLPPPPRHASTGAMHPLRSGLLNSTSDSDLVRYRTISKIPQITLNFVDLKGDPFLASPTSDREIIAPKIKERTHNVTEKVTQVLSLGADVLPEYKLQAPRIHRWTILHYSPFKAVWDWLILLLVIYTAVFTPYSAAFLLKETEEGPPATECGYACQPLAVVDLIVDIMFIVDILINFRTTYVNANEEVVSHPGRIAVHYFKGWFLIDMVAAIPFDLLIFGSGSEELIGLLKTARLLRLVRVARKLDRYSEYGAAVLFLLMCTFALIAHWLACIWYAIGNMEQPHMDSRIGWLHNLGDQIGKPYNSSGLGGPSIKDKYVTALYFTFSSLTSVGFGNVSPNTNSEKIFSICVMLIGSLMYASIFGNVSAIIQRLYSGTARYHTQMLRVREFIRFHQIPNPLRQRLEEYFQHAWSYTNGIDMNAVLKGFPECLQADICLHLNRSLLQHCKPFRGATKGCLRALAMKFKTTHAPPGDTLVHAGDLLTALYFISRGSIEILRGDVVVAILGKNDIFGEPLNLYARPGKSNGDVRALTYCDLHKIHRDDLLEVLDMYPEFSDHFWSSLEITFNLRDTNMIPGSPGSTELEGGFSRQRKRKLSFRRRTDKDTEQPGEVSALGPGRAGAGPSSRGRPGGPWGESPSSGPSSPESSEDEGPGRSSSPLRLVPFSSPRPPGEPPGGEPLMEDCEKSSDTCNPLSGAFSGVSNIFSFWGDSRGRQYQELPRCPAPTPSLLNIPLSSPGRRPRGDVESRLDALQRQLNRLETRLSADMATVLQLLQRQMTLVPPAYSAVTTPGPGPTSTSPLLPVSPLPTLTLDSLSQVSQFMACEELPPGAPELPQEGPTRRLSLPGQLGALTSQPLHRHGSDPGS

[3] = Intrinsic clearance in rat hepatocytes measured per 10^6 cells; format: ADME, cell-based, Hepatocyte; details: read-out: CLH
[4] = Thermodynamic solubility of the compound in 0.1 M aqueous phosphate buffer at 25 degC at pH 7.4 after 24 hrs; format: physicochemical; details: read-out: Therm_solubility
[5] = Intrinsic clearance in human hepatocytes measured per 10^6 cells; format: ADME, cell-based, Hepatocyte; details: read-out: CLH
Estrogen receptor [6] = target: T1, Estrogen receptor (Homo sapiens, UniProt P03372); test: Suppression of ER alpha in human MCF7 cells after 24 hrs by immunostaining analysis; format: cell-based
T1 sequence (P03372 whole entry): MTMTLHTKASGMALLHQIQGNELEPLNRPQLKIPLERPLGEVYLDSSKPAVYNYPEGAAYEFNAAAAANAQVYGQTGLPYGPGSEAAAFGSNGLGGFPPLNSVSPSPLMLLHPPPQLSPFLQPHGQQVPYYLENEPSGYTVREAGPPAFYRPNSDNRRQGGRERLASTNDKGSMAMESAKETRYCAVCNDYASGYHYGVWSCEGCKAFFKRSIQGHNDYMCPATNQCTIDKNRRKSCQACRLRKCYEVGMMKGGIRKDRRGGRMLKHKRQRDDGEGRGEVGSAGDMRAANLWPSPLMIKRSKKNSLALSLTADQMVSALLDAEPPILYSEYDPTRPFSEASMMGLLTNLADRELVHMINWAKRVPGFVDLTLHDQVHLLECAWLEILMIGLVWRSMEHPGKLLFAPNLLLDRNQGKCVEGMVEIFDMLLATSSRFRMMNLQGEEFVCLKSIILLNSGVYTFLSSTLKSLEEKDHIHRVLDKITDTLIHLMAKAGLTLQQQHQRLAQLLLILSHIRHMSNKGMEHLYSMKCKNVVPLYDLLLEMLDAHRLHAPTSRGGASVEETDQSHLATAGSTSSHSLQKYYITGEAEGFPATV

[7] = Octanol-buffer partition coefficient, log D of the compound at ratio of 1:100 at pH 7.4 by shake-flask method; format: physicochemical
[8] = Dissociation constant, pKa of the compound by potentiometric analysis […] phenol; format: physicochemical
Method in brief: (§2)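 pKa (acid and phenol) by potentiometric titration.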

Estrogen receptor [9] = target: T1, Estrogen receptor; test: Binding affinity to ER alpha (unknown origin) by LanthaScreen TR-FRET competitive binding assay
Method in brief: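 LanthaScreen TR-FRET ERα competitive binding; 12-point half-log concentration response; TR-FRET emission ratio read on microplate reader; IC50 reported.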

[10] = Intrinsic clearance in mouse hepatocytes measured per 10^6 cells; format: ADME, cell-based, Hepatocyte; details: read-out: CLH
[11] = Oral bioavailability in Alderley Park Han Wistar rat at 5 mg/kg using HPMC/tween suspension; format: ADME, organism-based; details: in vivo
Method in brief: (§3)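 Fed Han Wistar rats, two per study; oral HPMC/tween suspension at 1, 5 or 50 mg/kg as stated per line; IV reference 0.5 mg/kg in aqueous DMSO/cyclodextrin.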

[12] = Apparent permeability from apical to basolateral side in human Caco2 cells; format: ADME, cell-based; details: Caco-2
[13] = Free plasma concentration in mouse by LC-UV-MS analysis; format: ADME, cell-free; method in brief: as §1
[14] = Dissociation constant, pKa of the compound in acidic medium by potentiometric analysis; format: physicochemical; method in brief: as §2
[15] = Clearance in Alderley Park Han Wistar rat at 0.5 mg/kg, iv; format: ADME, organism-based; design: dose 0.5 mg/kg, route intravenous; details: in vivo
MCF7 = test: Inhibition of cell proliferation in human MCF7 cells after 7 days by laser scanning imaging cytometer analysis; format: functional, cell-based; details: MCF7, 168 h
Method in brief: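 MCF-7 cells plated in reduced-serum medium the day before; concentration response for 7 days; cell number by nucleic acid stain, read on laser scanning imaging cytometer; EC50 for decrease in proliferation.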

[16] = Free plasma concentration in human by LC-UV-MS analysis; format: ADME, cell-free; method in brief: as §1
Estrogen receptor [17] = target: T1, Estrogen receptor; test: Antagonist activity at ER alpha in human MCF7 cells assessed as inhibition of estradiol-induced PR expression treated for 24 hrs after incubation with estradiol for 30 mins by laser scanning imaging cytometer analysis; format: cell-based
[18] = Volume of distribution at steady state in Alderley Park Han Wistar rat at 0.5 mg/kg, iv; format: ADME, organism-based; design: dose 0.5 mg/kg, route intravenous; details: in vivo, read-out: Vdss
Method in brief: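 Fed CD-1 mice or Alderley Park Han Wistar rats, two animals per study; IV 0.5 mg/kg as aqueous solution of DMSO and cyclodextrin; clearance and Vss derived.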

[19] = Drug metabolism in rat hepatocytes assessed as formation of glucuronide conjugates by LC-UV-MS analysis; format: ADME, cell-based, Hepatocyte
[20] = Oral bioavailability in Alderley Park Han Wistar rat at 1 mg/kg using HPMC/tween suspension; format: ADME, organism-based; details: in vivo; method in brief: as §3
[21] = Dissociation constant, pKa of the compound by potentiometric analysis; format: physicochemical; method in brief: as §2

Row | SMILES | hepatocyte CLint [3] [µL/min/1e6 cells] | hepatocyte CLint [5] [µL/min/1e6 cells] | IC50 (Estrogen receptor [6]) [nM] | logD [7] | IC50 (Estrogen receptor [9]) [nM] | also measured
1 | CC/C(=C(\c1ccc(O)cc1)c1ccc(/C=C/C(=O)O)cc1)c1ccccc1 | 12 | – | – | – | – | fraction unbound [1]: 0.0009; IC50 [2]: > 100000 nM; solubility thermodynamic at 24 h [4]: 200 µM (≈ 74.1 µg/mL)
2 | Cc1cccc(-c2c(Cc3ccc(/C=C/C(=O)O)cc3)c3ccc(O)cc3oc2=O)c1 | – | – | 3090 | 2.2 | 17 | –
3 | COc1cccc(-c2c(Cc3ccc(/C=C/C(=O)O)cc3)c3ccc(O)cc3oc2=O)c1 | – | – | 5640 | 1.9 | 41 | –
4 | O=C(O)/C=C/c1ccc(Cc2c(-c3cccc(OC(F)(F)F)c3)c(=O)oc3cc(O)ccc23)cc1 | – | – | 1710 | 2.9 | 5.9 | –
5 | COc1cc(F)ccc1-c1c(Cc2ccc(/C=C/C(=O)O)cc2)c2ccc(O)cc2oc1=O | – | – | 2260 | 1.8 | 11 | –
6 | Cc1cc(F)ccc1-c1c(Nc2ccc(/C=C/C(=O)O)cc2)c2ccc(O)cc2oc1=O | – | – | 1450 | 1.3 | 25 | –
7 | Cc1cc(F)ccc1-c1c(Oc2ccc(/C=C/C(=O)O)cc2)c2cc(F)c(O)cc2oc1=O | 84 | 28 | > 3000 | 0.8 | 7.4 | pKa [8]: 5.8
8 | Cc1c(O)ccc2c(Cc3ccc(/C=C/C(=O)O)cc3)c(-c3ccc(OC(F)(F)F)cc3)c(=O)oc12 | 39 | 20 | 5840 | 3.4 | 280 | pKa [8]: 8.5
9 | O=C(O)/C=C/c1ccc(Cc2c(-c3ccc(OC(F)(F)F)cc3)c(=O)oc3ccccc23)cc1 | 20 | 8 | 1300 | 2.8 | 360 | –
10 | Cc1cc(F)ccc1-c1c(Cc2ccc(/C=C/C(=O)O)cc2)c2ccc(C(F)F)cc2oc1=O | 16 | < 3 | > 2150 | 2.2 | 390 | –
11 | COc1ccc2c(Cc3ccc(/C=C/C(=O)O)cc3)c(-c3ccc(OC(F)(F)F)cc3)c(=O)oc2c1 | 23 | 23 | 3600 | 3 | 1100 | –
12 | O=C(O)/C=C/c1ccc(Cc2c(-c3ccc(OC(F)(F)F)cc3)c(=O)oc3cc(F)ccc23)cc1 | 4.4 | – | 10600 | 2.5 | 5800 | –
13 | Cc1cc(F)ccc1-c1c(Cc2ccc(/C=C/C(=O)O)cc2)c2ccc(N)cc2oc1=O | 18 | 10 | 1380 | 1.7 | – | –

Continued by falling IC50 (Estrogen receptor [6]), values first:

Row | hepatocyte CLint [3] [µL/min/1e6 cells] | hepatocyte CLint [5] [µL/min/1e6 cells] | IC50 (Estrogen receptor [6]) [nM] | logD [7] | IC50 (Estrogen receptor [9]) [nM] | SMILES | also measured
14 | – | – | 660 | 1.7 | 3 | O=C(O)/C=C/c1ccc(Cc2c(-c3ccc(F)cc3F)c(=O)oc3cc(O)ccc23)cc1 | –
15 | – | – | 531 | 2.6 | 4.6 | O=C(O)/C=C/c1ccc(Cc2c(-c3ccc(C(F)(F)F)cc3)c(=O)oc3cc(O)ccc23)cc1 | –
16 | 33 | 11 | 509 | 0.6 | 3.2 | Cc1cc(F)ccc1-c1c(Oc2ccc(/C=C/C(=O)O)cc2)c2ccc(O)c(F)c2oc1=O | pKa [8]: 6.1
17 | 3 | 11 | 506 | 3 | 50 | Cc1cc(OC(F)(F)F)ccc1-c1c(Oc2ccc(/C=C/C(=O)O)cc2)c2ccc(C(F)F)cc2oc1=O | –
18 | – | – | 471 | 2.4 | 3.7 | O=C(O)/C=C/c1ccc(Cc2c(-c3ccc(Cl)cc3)c(=O)oc3cc(O)ccc23)cc1 | –
19 | – | – | 350 | 1.9 | 3.8 | COc1ccc(-c2c(Cc3ccc(/C=C/C(=O)O)cc3)c3ccc(O)cc3oc2=O)cc1 | –
20 | 37 | 17 | 320 | 3.1 | 10 | Cc1cc2c(Cc3ccc(/C=C/C(=O)O)cc3)c(-c3ccc(OC(F)(F)F)cc3)c(=O)oc2cc1O | pKa [8]: 7.6
21 | – | – | 256 | 2 | 5.8 | Cc1cc(F)ccc1-c1c(-c2ccc(/C=C/C(=O)O)cc2)c2ccc(O)cc2oc1=O | –
22 | 21 | 20 | 253 | – | 50 | CCOc1ccc2c(Oc3ccc(/C=C/C(=O)O)cc3)c(-c3ccc(OC(F)(F)F)cc3C)c(=O)oc2c1 | –
23 | 27 | 9 | 248 | 2 | 72 | Cc1cc(F)ccc1-c1c(Oc2ccc(/C=C/C(=O)O)cc2)c2ccccc2oc1=O | fraction unbound [1]: 0.014; Papp A→B [12]: 47 ×10⁻⁶ cm/s; clearance [15]: 23 mL/min/kg; bioavailability [20]: 47%; IC50 [2]: > 100000 nM; pKa [21]: 5.3; fraction unbound [16]: 0.005; IC50 (Estrogen receptor [17]): 330 nM; Vd [18]: 0.47 L/kg; solubility thermodynamic at 24 h [4]: > 1500 µM
24 | – | – | 178 | – | 2.2 | O=C(O)/C=C/c1ccc(Cc2c(-c3ccc(F)cc3Cl)c(=O)oc3cc(O)ccc23)cc1 | –
25 | 81 | 11 | 117 | 2.1 | 3.9 | Cc1cc(F)ccc1-c1c(Cc2ccc(/C=C/C(=O)O)cc2)c2ccc(O)cc2oc1=O | pKa [8]: 7.7
26 | – | – | 60 | 2.3 | 9.9 | Cc1cc(F)ccc1-c1c(N(C)c2ccc(/C=C/C(=O)O)cc2)c2ccc(O)cc2oc1=O | –
27 | 69 | 14 | 55 | 1.6 | 1.3 | Cc1cc(F)ccc1-c1c(Cc2ccc(/C=C/C(=O)O)cc2)c2c(F)cc(O)cc2oc1=O | Drug metabolism [19]: metabolite_detected; pKa [8]: 7.2
28 | 40 | 9 | 52 | 2.8 | 1.6 | O=C(O)/C=C/c1ccc(Cc2c(-c3ccc(OC(F)(F)F)cc3)c(=O)oc3cc(O)ccc23)cc1 | pKa [8]: 8.7
29 | – | – | 30 | – | 1.5 | Cc1cc(Cl)ccc1-c1c(Cc2ccc(/C=C/C(=O)O)cc2)c2ccc(O)cc2oc1=O | –
30 | 50 | 32 | 21 | 1.6 | 0.4 | Cc1cc(F)ccc1-c1c(Oc2ccc(/C=C/C(=O)O)cc2)c2ccc(O)cc2oc1=O | hepatocyte CLint [10]: 68 µL/min/1e6 cells; bioavailability [11]: 5%; fraction unbound [1]: 0.0051; Papp A→B [12]: 19 ×10⁻⁶ cm/s; fraction unbound [13]: 0.028; pKa [14]: 3.9; clearance [15]: 35 mL/min/kg; EC50 (MCF7): 4.5 nM; fraction unbound [16]: 0.0025; IC50 (Estrogen receptor [17]): 27 nM; Vd [18]: 0.9 L/kg; solubility thermodynamic at 24 h [4]: > 2000 µM; pKa [8]: 7.1
31 | – | – | 7 | 3.1 | 1 | Cc1cc(OC(F)(F)F)ccc1-c1c(Cc2ccc(/C=C/C(=O)O)cc2)c2ccc(O)cc2oc1=O | –
